Screens deposited in PubChem by Columbia University Molecular Screening Center.
INS promoter act – activators of insulin promoter-driven GFP, primary screen, imaging, TRM-6 cells, eGFP reporter, cell count. plate-scaled: unstimulated 0, stimulated control 100. activation, % at 2 µM. 130,000 compounds, 0.81% hits;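 active = activation at 2 µM above a set limit, confirmed on inspection of the cell images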;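 also: share of cells whose green reporter signal exceeds an intensity cutoff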
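material = TRM-6 human fetal islet cells, insulin promoter–eGFP reporter | input = 1,000 TRM-6 cells seeded per well | benchmarks = stimulated versus unstimulated wells as plate controls | measured by = automated fluorescence imaging of paraformaldehyde-fixed, Hoechst-counterstained cells, green channel | schedule = compound exposure 48 h, 37 °C | reagent = tamoxifen at 0.75 µM added at seeding for reporter induction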
* hit, by the source's call. This excerpt belongs to a sample that is enriched for hits.

SMILES	INS promoter act
CC(OC(=O)c1cc2sccc2n1C)C(=O)NCCc1ccccc1 (centres undefined)	6
Cc1ccc(-c2nc(N/N=C/c3cccc([N+](=O)[O-])c3)c3ccccc3n2)cc1	2
CCCCn1c(CN(C)Cc2ccccc2)nc2c1c(=O)n(C)c(=O)n2C	-71
Cn1c(N)c(C(=O)COC(=O)CNS(=O)(=O)c2ccc(Cl)c(Cl)c2)c(=O)n(C)c1=O	8
Oc1ccc(CN2CCCCC2)c2cccnc12	389
C=CCn1c(SCC(=O)NCc2ccc3c(c2)OCO3)nnc1-c1cccnc1	-76
O=S(=O)(c1cccc2nsnc12)N1CCc2ccccc21	-40
CCOC(=O)CC1C(=O)NCCN1C(=O)c1sc2ccccc2c1Cl (centres undefined)	6
Cc1ccc(S(=O)(=O)N2CCCCC2)cc1NC(=O)CSc1nccn1C	146
COc1cccc(/C=C2\C(=O)C(=O)c3ccccc32)c1	178*
CCOC(=O)C1CCCN(C(=O)Cc2ccc(Cl)cc2)C1 (centres undefined)	85*
CCSc1nnc(NC(=O)[C@@H](NC(=O)c2ccccc2F)C(C)C)s1	-8
Fc1cccc(Nc2cc(-n3cccn3)ncn2)c1	-10
Cc1ccc(NC(=O)/C=C/c2ccc([N+](=O)[O-])s2)cc1	270*
CCOc1ccc(C(=O)NCC(c2cccs2)N(C)C)cc1 (centres undefined)	6
CCN(CC)c1ccc(/C=N/NC(=O)c2ccco2)cc1	0
CCOc1ccc(S(=O)(=O)N(CC(=O)N/N=C/c2cccs2)c2ccc(C)cc2)cc1	0
CN(C)c1cc[n+](CC(=O)Nc2ccc(Oc3ccccc3)cc2)cc1	3
O=C(Nc1cccc([N+](=O)[O-])c1)c1ccc2c(c1)OCCO2	-5
COc1cc(CCN2C(=O)N[C@@H](CCc3ccccc3)C(C(C)=O)=C2C)cc(OC)c1OC	-9
CCOC(=O)C1=C(CSc2nc(-c3ccccc3)ccc2C#N)OC(N)=C(C#N)C1c1ccc(OC)cc1 (centres undefined)	84*
Cc1ccccc1NC1(C#N)C(=O)Nc2ccccc21 (centres undefined)	-9
COc1ccc(C(=O)N2CCC(C(=O)O)CC2)cc1	-6
C[N+]1(C2CCC3CCCC2C3O)CCCC1 (centres undefined)	-1
CCn1cnc2sc(C)c(C)c2c1=O	-7
SMILES	INS promoter act
CC(=O)Nc1ccc(NC(=O)CN(c2cccc([N+](=O)[O-])c2)S(C)(=O)=O)cc1	6
Cc1nn(-c2ccc(C(=O)O)cc2)c(C)c1Oc1ccccc1O	8
c1ccc(Cn2nnnc2C(c2cccnc2)N2CCN(C3CCCCC3)CC2)cc1 (centres undefined)	-4
O=C1NC(=O)/C(=C\c2ccc(OCc3cccc([N+](=O)[O-])c3)cc2)N1	0
COc1ccc(N(CC(=O)Nc2nccs2)S(=O)(=O)c2c(C)[nH]c(=O)[nH]c2=O)cc1	-79
O=c1c2ccccc2nnn1CSc1nc2ccccc2c(=O)n1CCCO	9
COC(=O)c1cc2sccc2n1CC(=O)N1CCCc2ccccc21	193*
CC(=O)c1cnc2c(-c3ccc(Cl)cc3)cnn2c1C	585*
COCCCNC(=O)CN1C(=O)c2ccccc2C1=O	0
OC(COc1cccc(OCC(O)CN2CCOCC2)c1)CN1CCOCC1 (centres undefined)	50
CC(C)Cn1c(N)c(C(=O)CSc2ccc3c(c2)OCCO3)c(=O)n(C)c1=O	168*
CS(=O)(=O)N1CCC(C(=O)Nc2ccc(Br)cc2F)CC1	-3
Cc1ccc(NC(=S)C2=C(O)c3ccccc3N(C)S2(=O)=O)cc1	-8
CC(C)(CO)NC(=O)C(c1ccccc1)c1ccccc1	406*
CC(=O)Oc1ccc2c(C)cc(=O)oc2c1C(=O)c1ccccc1	0
CCCSc1nnc(CSc2ncccn2)n1C	0
COCCNC(=O)c1cn(C)c2ccccc2c1=O	0
COC(=O)CCc1nc2ccccc2[nH]c1=O	8
CCN(CC)CCOc1ccc(/C(=C(/Cl)c2ccccc2)c2ccccc2)cc1	280*
O=C(O)CC(NC(=O)c1ccc2c(c1)OCO2)c1cccc([N+](=O)[O-])c1 (centres undefined)	464*
O=C(Nc1ccccc1)O/N=C/c1ccccc1Cl	87*
O=C(CN1CCOCC1)Nc1ccc(S(=O)(=O)NC2CCCCC2)cc1	200*
Clc1ccc(CNc2nnnn2-c2ccccc2)c(Cl)c1	1
CC(=O)Nc1c(C(=O)N2CCN(c3ccccn3)CC2)cnn1-c1ccc(C)cc1	-7
CS(=O)(=O)N(CC(=O)Nc1ccccc1C(=O)N1CCOCC1)c1ccccc1	252
SMILES	INS promoter act
Cn1nc(-c2ccc3c(c2)OCCO3)c2ccccc2c1=O	7
NS(=O)(=O)c1ccc(NCc2cc(Cl)ccc2OCc2ccc(F)cc2)cc1	0
CCc1nc(N)c(C#N)c(-c2ccc(OC)c(OC)c2)c1C	83*
O=C(CCc1nc2ccccc2[nH]c1=O)OCC(=O)c1ccc(Cl)cc1	-3
O=C(NCC(c1cccnc1)N1CCOCC1)NC1CCCCC1 (centres undefined)	7
Cc1cccc(S(=O)(=O)Nc2ccc(C)c3c2OC(C)(C)C3)c1	4
CCN(CC)C(=O)c1ccc(C)c(Br)c1	356
COc1ccc(C(=O)NC(=S)NC2CCSC2=O)cc1 (centres undefined)	7
CCOC(=O)c1cc2ccc(OC)cc2oc1=O	5
CCOC(=O)c1cc2sc(C)cc2n1CC(=O)NCc1ccc(F)cc1	-82
CCc1ccc(C(=O)COC(=O)c2n[nH]c3ccccc23)cc1	0
CCCn1c(CN2CCCCC2CC)nc2c1c(=O)n(C)c(=O)n2C (centres undefined)	600*
CC(C)(C)NC(=O)C(=O)NN=C1CCCCCCCCCCC1	-8
CC1CC(OCC(O)CN2CCN(Cc3ccccc3)CC2)CC(C)(C)C1 (centres undefined)	100
CCN(CC)C(=S)SCC(=O)c1ccc(Br)cc1	381*
Cc1cc(NC(=O)c2cc3n(n2)C(C(F)(F)F)CC(c2ccco2)N3)n(-c2ccccc2)n1 (centres undefined)	230
Cc1cc(C(=O)Oc2cccnc2)ccc1[N+](=O)[O-]	-83
Cc1ccc(-c2ccc(CCC(=O)O)n2CC(=O)O)cc1	-4
COc1ccc(Nc2nc(-c3cccs3)cs2)c(OC)c1	592*
CCOC(=O)CC1C(=O)NCCN1Cc1ccc(OC)c(OC)c1 (centres undefined)	154
O=C(COc1ccccc1)N1CCc2ccccc21	-2
COc1ccc(CNC(=O)C(c2ccco2)N(C(=O)c2ccccn2)c2ccccc2)cc1 (centres undefined)	-7
CN1C2C=C3C(C#N)=C(N)C(C#N)(C#N)C(c4ccc(Br)cc4)C3C1CC2 (centres undefined)	281
